Source: PubChem BioAssay AID588717 (Southern Research Specialized Biocontainment Screening …, 2011)
Records with an inconclusive call do not appear. The source made the active and inactive calls.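 Rule for the calls: active = viability below 80% at one or more tested concentrations; inconclusive = replicate runs disagree on the 80% viability cutoff; inactive = viability above 80% at every tested concentration.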

System: not listed separately
Experiment: viability reduction of Vero E6 cells – cell-based, M1 aminopeptidase campaign, cytotoxicity control for P. falciparum PFM1AAP inhibitor project, dose response (AID 588717)
Settings: Vero E6 viability, CellTiter-Glo luminescence, 72 h; at 50 µM (top of the series)
Procedure, shortened: (§1)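 System: Vero E6 cells / Quantity: 3000 cells/well / Medium: E-MEM plus 10% FBS / Dosing: compound series of 10 points in 2-fold steps / Schedule: 72 h compound exposure at 37 °C, 5% CO2 / Technique: CellTiter-Glo luminescence / Read-out: % viability vs vehicle, CC50 from curve fit / Controls: DMSO vehicle wells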

Compound | viability
CC[C@H](C)[C@H](NC(=O)c1ccc([N+](=O)[O-])cc1)C(=O)NCc1ccc(C(F)(F)F)cc1 | 92.2% (inactive)
COc1ccc(-c2ccc(S(=O)(=O)N3CCC(C(=O)NCc4ccc5c(c4)OCO5)CC3)s2)cc1 | 84.2% (inactive)
CC[C@H](C)[C@H](NS(=O)(=O)c1cccs1)C(=O)NCc1ccc(F)cc1 | 95.5% (inactive)
COc1cccc(-c2ccc(S(=O)(=O)N3CCC(C(=O)NCc4ccc5c(c4)OCO5)CC3)s2)c1 | 83.4% (inactive)
CC[C@H](C)[C@H](NS(=O)(=O)c1ccc(Br)s1)C(=O)NCc1ccc(F)cc1 | 97% (inactive)
CC[C@H](C)[C@H](NC(=O)c1ccc([N+](=O)[O-])cc1)C(=O)NCc1ccccc1 | 88.9% (inactive)
CC[C@H](C)[C@H](NS(=O)(=O)c1ccc(Br)s1)C(=O)O | 104% (inactive)

System: Vero E6 viability, CellTiter-Glo luminescence, 72 h
Experiment: as above
Settings: not given
Procedure, shortened: as §1

Compound | CC50
CC[C@H](C)[C@H](NS(=O)(=O)c1ccc(Br)s1)C(=O)NCc1ccc(C(F)(F)F)cc1 | 28.7 µM
